Results: ChEMBL document CHEMBL3526118, “Combination of GSH trapping and time-dependent inhibition assays as a predictive method of drugs generating highly reactive metabolites” (Drug Metab Dispos, 2011)

What was measured:
CYP2B6 [1] = target: T1, CYP2B6 (Homo sapiens, UniProt P20813); test: Time dependent inhibition of CYP2B6 (unknown origin) at 30 uM by LC/MS system; type: ADME
T1 sequence (P20813 whole entry): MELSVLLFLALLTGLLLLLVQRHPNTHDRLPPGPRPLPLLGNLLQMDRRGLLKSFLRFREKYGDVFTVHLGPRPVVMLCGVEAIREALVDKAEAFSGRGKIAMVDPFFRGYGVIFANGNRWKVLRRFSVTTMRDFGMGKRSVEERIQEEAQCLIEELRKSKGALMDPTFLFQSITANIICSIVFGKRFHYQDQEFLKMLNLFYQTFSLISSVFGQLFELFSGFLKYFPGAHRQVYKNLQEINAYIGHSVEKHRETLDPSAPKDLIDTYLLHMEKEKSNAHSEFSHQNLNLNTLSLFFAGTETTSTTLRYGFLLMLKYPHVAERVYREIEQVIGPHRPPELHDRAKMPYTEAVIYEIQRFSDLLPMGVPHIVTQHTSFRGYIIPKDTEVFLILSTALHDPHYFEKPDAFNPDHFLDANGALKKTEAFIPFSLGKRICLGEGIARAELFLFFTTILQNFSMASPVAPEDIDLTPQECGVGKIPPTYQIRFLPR
How it was run: (§1)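 CYP2B6 in human liver microsomes (1.0 mg/mL in preincubation), 0.1 M sodium phosphate, NADPH-generating system. Preincubation 0 or 30 min, then ten-fold dilution into incubation solution containing 50 μM bupropion (final) for 10 min. Activity is expressed as percent of the matched no-inhibitor control. % inactivation = 100 × [1 − control(30 min)/control(0 min)]; threshold 10%.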

Liver microsome [2] = test: Covalent binding in human liver microsomes measured per mg of protein using radiolabelled compound at 10 uM after 1 hr incubation by liquid scintillation counting
Liver microsome [3] = test: Metabolic activation in human liver microsomes assessed as [3H]GSH adduct formation rate measured per mg of protein at 100 uM by [3H]GSH trapping assay
CYP2C8 [4] = target: T2, CYP2C8 (Homo sapiens, UniProt P10632); test: Time dependent inhibition of CYP2C8 (unknown origin) at 10 uM by LC/MS system; type: ADME
T2 sequence (P10632 whole entry): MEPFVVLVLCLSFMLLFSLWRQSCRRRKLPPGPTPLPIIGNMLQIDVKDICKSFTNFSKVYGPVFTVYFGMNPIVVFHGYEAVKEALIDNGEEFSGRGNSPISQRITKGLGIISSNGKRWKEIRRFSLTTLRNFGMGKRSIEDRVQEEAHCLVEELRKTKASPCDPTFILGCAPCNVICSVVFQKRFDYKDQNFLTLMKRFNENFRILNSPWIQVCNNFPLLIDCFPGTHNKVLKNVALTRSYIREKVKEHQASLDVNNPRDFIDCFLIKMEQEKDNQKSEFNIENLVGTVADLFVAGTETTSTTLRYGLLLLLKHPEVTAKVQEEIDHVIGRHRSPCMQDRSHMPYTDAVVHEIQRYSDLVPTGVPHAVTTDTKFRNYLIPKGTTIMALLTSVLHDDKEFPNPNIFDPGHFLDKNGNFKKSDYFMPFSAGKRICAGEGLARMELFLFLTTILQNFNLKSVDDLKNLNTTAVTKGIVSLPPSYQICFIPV
How it was run: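 CYP2C8 in human liver microsomes (1.0 mg/mL in preincubation), 0.1 M sodium phosphate, NADPH-generating system. Preincubation 0 or 30 min, then ten-fold dilution into incubation with 10 μM paclitaxel (final) for 10 min.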

CYP2C9 [5] = target: T3, CYP2C9 (Homo sapiens, UniProt P11712); test: Time dependent inhibition of CYP2C9 (unknown origin) at 30 uM by LC/MS system; type: ADME
T3 sequence (P11712 whole entry): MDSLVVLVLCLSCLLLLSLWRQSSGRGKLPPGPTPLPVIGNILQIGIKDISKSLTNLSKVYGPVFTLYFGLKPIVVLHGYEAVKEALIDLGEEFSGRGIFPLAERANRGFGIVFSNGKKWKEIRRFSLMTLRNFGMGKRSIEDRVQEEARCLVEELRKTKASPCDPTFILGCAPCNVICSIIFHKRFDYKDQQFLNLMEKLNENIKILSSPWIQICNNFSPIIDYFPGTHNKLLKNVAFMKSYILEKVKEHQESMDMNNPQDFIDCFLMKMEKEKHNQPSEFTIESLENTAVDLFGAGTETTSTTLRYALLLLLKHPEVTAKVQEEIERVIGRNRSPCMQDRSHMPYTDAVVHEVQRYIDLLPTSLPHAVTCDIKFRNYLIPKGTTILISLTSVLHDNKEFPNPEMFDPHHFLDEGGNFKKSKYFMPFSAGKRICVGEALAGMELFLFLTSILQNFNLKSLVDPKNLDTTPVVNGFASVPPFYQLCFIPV
How it was run: (§2)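 Human liver microsomes at 1.0 mg/mL were preincubated 0 or 30 min with compound and NADPH-generating system in 0.1 M sodium phosphate, then diluted ten-fold into incubation containing 200 μM tolbutamide (final) for 10 min to probe CYP2C9. Percent of matched no-inhibitor control was determined at each time. Inactivation = 100 × [1 − ratio of 30-min to 0-min values]; 10% threshold.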

CYP3A4 [6] = target: T4, CYP3A4 (Homo sapiens, UniProt P08684); test: Time dependent inhibition of CYP3A4 (unknown origin) at 50 uM by LC/MS system; type: ADME
T4 sequence (P08684 whole entry): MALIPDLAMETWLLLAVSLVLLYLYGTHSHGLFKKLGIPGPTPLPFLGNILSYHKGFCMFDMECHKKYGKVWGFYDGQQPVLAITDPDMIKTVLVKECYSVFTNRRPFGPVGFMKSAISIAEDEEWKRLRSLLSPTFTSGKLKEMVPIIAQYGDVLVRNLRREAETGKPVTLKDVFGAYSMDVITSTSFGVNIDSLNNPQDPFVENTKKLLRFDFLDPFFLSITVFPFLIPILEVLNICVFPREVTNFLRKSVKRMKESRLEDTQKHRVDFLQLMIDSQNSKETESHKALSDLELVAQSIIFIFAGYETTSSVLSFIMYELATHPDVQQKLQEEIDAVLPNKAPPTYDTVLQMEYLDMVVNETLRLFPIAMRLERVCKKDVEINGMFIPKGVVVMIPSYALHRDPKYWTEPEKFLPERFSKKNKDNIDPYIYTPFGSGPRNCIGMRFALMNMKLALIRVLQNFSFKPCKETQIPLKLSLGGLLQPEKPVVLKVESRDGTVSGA
How it was run: (§3)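 CYP3A4: human liver microsomes at 0.5 mg/mL in preincubation, 0.1 M sodium phosphate, NADPH-generating system, 0 or 30 min. Ten-fold dilution into incubation with 2.5 μM midazolam (final), 10 min. Each value is relative to the matched control without inhibitor. % enzyme inactivation = 100 × [1 − %control(30 min)/%control(0 min)]; 10% threshold.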

[7] = Intrinsic clearance for reactive metabolites formation per mg of protein based on cytochrome P450 (unknown origin) inactivation rate by TDI assay; details: human
[8] = Intrinsic clearance for reactive metabolites formation assessed as summation of [3H]GSH adduct formation rate-based reactive metabolites formation and cytochrome P450 (unknown origin) inactivation rate-based reactive metabolites formation; details: human
Liver microsome [9] = details: human, microsomes, 100 µM
CYP1A2 = target: T5, CYP1A2 (Homo sapiens, UniProt P05177); test: in vitro
T5 sequence (P05177 whole entry): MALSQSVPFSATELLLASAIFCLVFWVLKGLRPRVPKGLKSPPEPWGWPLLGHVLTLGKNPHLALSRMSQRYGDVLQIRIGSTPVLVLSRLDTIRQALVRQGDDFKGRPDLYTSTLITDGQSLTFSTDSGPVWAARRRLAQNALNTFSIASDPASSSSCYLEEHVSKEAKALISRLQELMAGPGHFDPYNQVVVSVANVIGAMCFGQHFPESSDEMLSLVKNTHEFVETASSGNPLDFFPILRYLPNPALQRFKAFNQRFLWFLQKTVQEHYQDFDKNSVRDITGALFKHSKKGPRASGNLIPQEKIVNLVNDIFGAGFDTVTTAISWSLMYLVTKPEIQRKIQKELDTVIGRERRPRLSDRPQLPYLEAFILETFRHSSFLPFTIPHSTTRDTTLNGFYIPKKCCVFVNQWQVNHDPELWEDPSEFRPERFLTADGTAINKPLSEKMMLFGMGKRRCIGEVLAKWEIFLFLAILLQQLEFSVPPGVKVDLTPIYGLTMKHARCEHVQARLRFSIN

CYP2D6 [10] = target: T6, CYP2D6 (Homo sapiens, UniProt P10635); test: in vitro
T6 sequence (P10635 whole entry): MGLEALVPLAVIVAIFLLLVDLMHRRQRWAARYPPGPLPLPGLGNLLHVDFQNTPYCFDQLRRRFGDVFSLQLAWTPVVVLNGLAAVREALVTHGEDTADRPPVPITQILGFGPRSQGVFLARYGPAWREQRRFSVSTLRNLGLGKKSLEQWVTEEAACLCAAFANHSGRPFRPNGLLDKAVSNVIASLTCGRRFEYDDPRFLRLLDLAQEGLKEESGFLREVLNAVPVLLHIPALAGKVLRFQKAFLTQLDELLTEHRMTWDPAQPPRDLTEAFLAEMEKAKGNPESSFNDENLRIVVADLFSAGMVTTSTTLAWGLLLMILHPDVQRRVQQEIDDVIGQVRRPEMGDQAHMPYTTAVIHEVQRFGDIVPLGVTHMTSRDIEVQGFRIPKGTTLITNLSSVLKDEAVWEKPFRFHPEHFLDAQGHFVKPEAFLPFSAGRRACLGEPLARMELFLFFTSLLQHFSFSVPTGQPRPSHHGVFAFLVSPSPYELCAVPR

CYP2C19 [11] = target: T7, CYP2C19 (Homo sapiens, UniProt P33261); test: in vitro; details: human liver microsomes
T7 sequence (P33261 whole entry): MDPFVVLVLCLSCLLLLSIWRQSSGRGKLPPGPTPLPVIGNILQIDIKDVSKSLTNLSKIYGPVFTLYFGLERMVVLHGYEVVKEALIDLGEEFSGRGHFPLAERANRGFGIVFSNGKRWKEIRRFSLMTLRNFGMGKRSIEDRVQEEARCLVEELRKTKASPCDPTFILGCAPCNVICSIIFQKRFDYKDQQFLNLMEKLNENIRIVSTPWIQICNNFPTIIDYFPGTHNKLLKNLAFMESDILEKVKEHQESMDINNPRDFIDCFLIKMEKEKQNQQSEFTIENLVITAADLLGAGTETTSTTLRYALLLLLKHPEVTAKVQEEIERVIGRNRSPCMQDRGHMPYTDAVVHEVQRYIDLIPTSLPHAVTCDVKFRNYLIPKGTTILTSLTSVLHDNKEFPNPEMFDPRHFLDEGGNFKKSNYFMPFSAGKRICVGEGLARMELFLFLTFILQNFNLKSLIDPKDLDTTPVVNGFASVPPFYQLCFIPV

CYP2C19 [12] = target: T7, CYP2C19; test: Time dependent inhibition of CYP2C19 in human liver microsomes at 30 uM by LC/MS system; type: ADME
How it was run: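 Human liver microsomes at 2.0 mg/mL in preincubation, 0.1 M sodium phosphate, NADPH-generating system; 0- or 30-min preincubation with inhibitor, then tenfold dilution into incubation containing 50 μM (S)-mephenytoin for 10 min; LC separation. Percent inactivation = 100×[1 − %control(30 min)/%control(0 min)] versus inhibitor-free controls; >10% counted positive. Concentration reduced from 100 μM for strong reversible inhibitors.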

CYP2D6 [13] = target: T6, CYP2D6; test: Time dependent inhibition of CYP2D6 (unknown origin) at 10 uM by LC/MS system; type: ADME
How it was run: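 CYP2D6 activity was measured with 30 μM dextromethorphan (final) after 0 or 30 min preincubation of compound with human liver microsomes (1.0 mg/mL) and NADPH-generating system in 0.1 M sodium phosphate. A ten-fold dilution was followed by a 10-min incubation. % inactivation = 100 × [1 − %control(30 min)/%control(0 min)]; threshold 10%.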

CYP2B6 [14] = target: T1, CYP2B6; test: in vitro
CYP2C9 [15] = target: T3, CYP2C9; test: in vitro
CYP3A4 [16] = target: T4, CYP3A4; test: in vitro
CYP2C8 [17] = target: T2, CYP2C8; test: in vitro
CYP2B6 [18] = target: T1, CYP2B6; test: in vitro; remark: listed apart in the source
CYP2B6 [19] = target: T1, CYP2B6; test: Time dependent inhibition of CYP2B6 (unknown origin) at 10 uM by LC/MS system; type: ADME; how it was run: as §1
CYP3A4 [20] = target: T4, CYP3A4; test: Time dependent inhibition of CYP3A4 (unknown origin) at 10 uM by LC/MS system; type: ADME; how it was run: as §3
CYP2C8 [21] = target: T2, CYP2C8; test: Time dependent inhibition of CYP2C8 (unknown origin) at 3 uM by LC/MS system; type: ADME
How it was run: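 CYP2C8 in human liver microsomes (1.0 mg/mL in preincubation), 0.1 M sodium phosphate, NADPH-generating system. Preincubation 0 or 30 min, then ten-fold dilution into incubation with 10 μM paclitaxel (final) for 10 min. Activity is taken relative to the matched no-inhibitor control. % inactivation = 100 × [1 − %control(30 min)/%control(0 min)]; threshold 10%.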

CYP2C9 [22] = target: T3, CYP2C9; test: Time dependent inhibition of CYP2C9 (unknown origin) at 10 uM by LC/MS system; type: ADME; how it was run: as §2
CYP2C19 [23] = target: T7, CYP2C19; test: in vitro; details: human liver microsomes; remark: listed apart in the source

| SMILES | PB (Liver microsome [2]) [pmol] | Drug metabolism (Liver microsome [3]) | clearance [7] [µL/min/mg] | clearance [8] [µL/min/mg] | inhibition at 100 µM (CYP1A2) [%] | inhibition at 100 µM (CYP2D6 [10]) [%] | inhibition at 10 µM (CYP2D6 [13]) [%] | inhibition at 100 µM (CYP2C9 [15]) [%] | inhibition at 100 µM (CYP3A4 [16]) [%] | inhibition at 100 µM (CYP2C8 [17]) [%] | also measured |
| --- | --- | --- | --- | --- | --- | --- | --- | --- | --- | --- | --- |
| C#C[C@]1(O)CC[C@H]2[C@@H]3CCc4cc(O)ccc4[C@H]3CC[C@@]21C [ETHINYL ESTRADIOL] | 937.5 | 34 pmol/min | 0.087 | 0.427 | 18 | < 10 | – | – | – | – | inhibition at 30 µM (CYP2B6 [1]): < 10%; inhibition at 10 µM (CYP2C8 [4]): < 10%; inhibition at 30 µM (CYP2C9 [5]): 27%; inhibition at 50 µM (CYP3A4 [6]): 65%; CLH (Liver microsome [9]): 0.34 µL/min/mg; inhibition at 10 µM (CYP2C19 [11]): < 10% |
| CNCCC(Oc1ccc(C(F)(F)F)cc1)c1ccccc1 (stereo not given) [FLUOXETINE] | 15 | metabolite_not_detected | 0.008 | 0.008 | 12 | – | < 10 | < 10 | < 10 | < 10 | inhibition at 30 µM (CYP2C19 [12]): 36%; inhibition at 100 µM (CYP2B6 [14]): < 10% |
| Clc1ccccc1CN1CCc2sccc2C1 [TICLOPIDINE] | – | – | – | – | 36 | – | < 10 | < 10 | 26 | < 10 | inhibition at 0.1 µM (CYP2B6 [18]): 35% |
| COc1cc(C(=O)NS(=O)(=O)c2ccccc2C)ccc1Cc1cn(C)c2ccc(NC(=O)OC3CCCC3)cc12 [ZAFIRLUKAST] | 36.4 | metabolite_not_detected | 0.207 | 0.207 | 11 | < 10 | – | – | – | – | inhibition at 10 µM (CYP2B6 [19]): < 10%; inhibition at 10 µM (CYP3A4 [20]): 43%; inhibition at 3 µM (CYP2C8 [21]): < 10%; inhibition at 10 µM (CYP2C9 [22]): < 10%; inhibition at 100 µM (CYP2C19 [23]): < 10% |
